Measurements published in ChEMBL document CHEMBL1144767, “Characterization of chemical libraries for luciferase inhibitory activity” (J Med Chem, 2008).
The source made the active and inactive calls. The calls are words filed in the database; no cut-off is given here.

Tests used:
[1] = target: T1, Luciferin 4-monooxygenase (Photinus pyralis, UniProt P08659); assay: Inhibition of Photinus pyralis luciferase by BrightGlo reporter gene assay
Outline: (§1)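 5 nM purified P. pyralis luciferase in SteadyGlo or BrightGlo reporter-gene reagent; no extra ATP or D-luciferin added. 1536-well luminescence. Curves from 16 two-fold concentrations in duplicate, repeated on two or three separate days.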

[2] = target: T1, Luciferin 4-monooxygenase; assay: Inhibition of Photinus pyralis luciferase by PK-Light assay
[3] = target: T1, Luciferin 4-monooxygenase; assay: Inhibition of Photinus pyralis luciferase by Steady-Glo reporter gene assay; outline: as §1
[4] = target: T1, Luciferin 4-monooxygenase; assay: Inhibition of Photinus pyralis luciferase by Easy lite assay
Outline: (§2)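 Detection by 2 µL of EasyLite or Kinase-Glo reagent (Kinase-Glo containing P. pennsylvanica luciferase). 1536-well luminescence. 16 two-fold concentrations, duplicate wells, repeated on two or three days.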

[5] = target: T1, Luciferin 4-monooxygenase; assay: Inhibition of Photinus pyralis luciferase
[6] = Inhibition of Renilla reniformis luciferase
[7] = target: T2, Luciferin 4-monooxygenase (Photuris pensylvanica, UniProt Q27757); assay: Inhibition of luciferase Photuris pennsylvanica by Promega Kinase-Glo assay; outline: as §2
T2 sequence (Q27757 whole entry): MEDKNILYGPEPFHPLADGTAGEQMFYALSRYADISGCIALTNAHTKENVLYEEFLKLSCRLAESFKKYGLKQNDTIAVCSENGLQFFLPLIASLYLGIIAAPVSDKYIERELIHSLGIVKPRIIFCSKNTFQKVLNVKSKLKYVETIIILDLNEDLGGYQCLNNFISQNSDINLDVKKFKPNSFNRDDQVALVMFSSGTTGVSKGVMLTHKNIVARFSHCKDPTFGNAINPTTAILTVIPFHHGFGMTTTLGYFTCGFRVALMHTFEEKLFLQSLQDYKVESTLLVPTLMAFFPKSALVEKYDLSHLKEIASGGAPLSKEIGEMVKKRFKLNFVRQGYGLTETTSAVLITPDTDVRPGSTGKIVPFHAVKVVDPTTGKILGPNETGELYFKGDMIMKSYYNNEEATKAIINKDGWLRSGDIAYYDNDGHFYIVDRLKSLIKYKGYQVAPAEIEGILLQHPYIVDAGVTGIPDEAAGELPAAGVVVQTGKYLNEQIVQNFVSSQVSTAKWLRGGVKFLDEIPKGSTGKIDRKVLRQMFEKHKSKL

[8] = target: Luciferin 4-monooxygenase (Photinus pyralis) (UniProt P08659); assay: Inhibition of […] luciferase at 100 uM
Luciferin 4-monooxygenase (Photinus pyralis), sequence (P08659 whole entry): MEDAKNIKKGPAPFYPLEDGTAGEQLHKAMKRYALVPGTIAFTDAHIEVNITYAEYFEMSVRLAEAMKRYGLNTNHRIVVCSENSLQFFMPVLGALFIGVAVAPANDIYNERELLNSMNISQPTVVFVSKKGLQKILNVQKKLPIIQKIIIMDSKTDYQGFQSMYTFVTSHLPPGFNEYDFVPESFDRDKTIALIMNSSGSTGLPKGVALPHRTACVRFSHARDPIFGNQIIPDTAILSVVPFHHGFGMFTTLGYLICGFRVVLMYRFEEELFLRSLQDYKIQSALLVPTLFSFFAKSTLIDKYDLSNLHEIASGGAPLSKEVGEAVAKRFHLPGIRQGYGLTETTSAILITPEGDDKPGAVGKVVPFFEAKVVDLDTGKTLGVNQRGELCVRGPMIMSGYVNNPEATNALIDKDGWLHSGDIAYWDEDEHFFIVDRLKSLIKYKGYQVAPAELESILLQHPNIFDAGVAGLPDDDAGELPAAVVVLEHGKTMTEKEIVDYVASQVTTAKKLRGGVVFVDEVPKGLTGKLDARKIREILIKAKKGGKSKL
Outline: (§3)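 Light attenuation in two-chamber quartz cuvette at room temperature. One half holds the reaction, the other holds compound in the same buffer. Firefly reaction: 100 µM ATP and D-luciferin, 100 nM enzyme, 5 nm slit. Renilla reaction: 50 µM coelenterazine, 100 nM enzyme, 10 nm slit. Emission scanned 400–700 nm in 2 nm steps, 0.1 s integration. Compounds 2-fold diluted from 100 µM.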

[9] = target: Luciferin 4-monooxygenase (Photinus pyralis) (UniProt P08659); assay: Inhibition of […] luciferase at 20 uM assessed as quenching of luminescence; design: scale not given: the % may be the effect or the level left; outline: as §3
Renilla reniformis = assay: Inhibition of Renilla reniformis luciferase at 20 uM assessed as quenching of luminescence; design: scale not given: the % may be the effect or the level left; outline: as §3

T1 sequence (P08659 whole entry): as above

IC50 [1]	IC50 [2]	IC50 [3]	IC50 [4]	IC50 [5]	IC50 [6]	IC50 [7]	Activity [8]	Activity [9]	Activity (Renilla reniformis)	SMILES
2 µM	1.7 µM	1.6 µM	1.26 µM	4.5 µM	36 µM	1.8 µM	inactive	–	–	Cc1ccc(O)c(/N=N/c2ccccc2)n1
17 µM	6.9 µM	22 µM	7.6 µM	1.7 µM	10 µM	20 µM	–	50%	50%	Cc1cc(-c2ccc(/N=N/c3ccc4c(S(=O)(=O)O)cc(S(=O)(=O)O)c(N)c4c3O)c(C)c2)ccc1/N=N/c1ccc2c(S(=O)(=O)O)cc(S(=O)(=O)O)c(N)c2c1O [EVANS BLUE]
